The results in this text go back to ChEMBL document CHEMBL1125909, “Synthesis of chiral and achiral pyranenamine derivatives. Potent agents with topical ocular antiallergic activity” (J Med Chem, 1991).

The test system of data set [1] is Rattus norvegicus. Put plainly: Compound was evaluated for the type-I hypersensitivity in rat POA model after intravenous administration. To be noted: read-out: ID50 (the source's name). The format is functional. The gist of the method:
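Modified Iso method. Rats of 150–200 g were sensitized with three conjunctival injections per eye (bulbar, palpebral, lower) of 50 μL of 1:4-diluted rat IgE anti-ovalbumin antiserum. 24 h later, drug was given IV just before IV challenge with ovalbumin (25 mg/kg) plus Evans blue (12.5 mg/kg in saline). Eyelids and eyeballs were taken at 30 min, extracted in acetone/0.5% sodium sulfate, and read at 620 nm. Result expressed as ID50 (mg/kg).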

Data set [2] is described as follows: Compound was evaluated for pyranenamine lipophilicity. The format is physicochemical. To be noted: octanol/water.
Data set [3] has as its system Rattus norvegicus. Put plainly: Compound was evaluated for the type-I hypersensitivity in rat POA model at a concentration of 5% administered topically. The format is functional. The gist of the method:
(§1)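 Modified Iso passive ocular anaphylaxis in 150–200 g rats. Each eye was sensitized by three conjunctival injections of 50 μL of 1:4-diluted rat IgE anti-ovalbumin antiserum. At 24 h, 10 μL of drug solution was instilled topically 15 min before, just prior to, and 15 min after IV ovalbumin (25 mg/kg) with Evans blue (12.5 mg/kg). At 30 min, eye tissue dye was extracted in acetone/0.5% Na2SO4 and read at 620 nm. Result expressed as % inhibition.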

The subject of data set [4] is Rattus norvegicus. Nature of the data set: Compound was evaluated for the type-I hypersensitivity in rat POA model at a concentration of 1% administered topically. It is filed as functional. The gist of the method:
as §1

The subject of data set [5] is Rattus norvegicus. Put plainly: Compound was evaluated for the type-I hypersensitivity in rat POA model at a concentration of 3% administered topically. The format is functional. The gist of the method:
as §1

For data set [6], the system named is Rattus norvegicus. Nature of the data set: Compound was evaluated for the type-I hypersensitivity in rat POA model at a concentration of 10% administered topically. It is filed as functional. The gist of the method:
as §1

Data set [7] deals with Rattus norvegicus. Put plainly: Compound was evaluated for the type-I hypersensitivity in rat POA model at a concentration of 4% administered topically. It is filed as functional. The method, boiled down: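 Modified Iso method. Rats (150–200 g) sensitized with three 50 µL injections per eye (bulbar conjunctiva, palpebral, lower conjunctiva) of 1:4-diluted rat IgE anti-ovalbumin antisera. After 24 h, iv challenge with ovalbumin 25 mg/kg plus Evans blue 12.5 mg/kg. Drug (10 µL) instilled 15 min before, just before and 15 min after challenge. Killed at 30 min; eyelids and eyeballs extracted in acetone/0.5% sodium sulfate; read at 620 nm; % inhibition.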

As for `CC(=O)C1=C(O)C(=C(C)Nc2cc(NC(=O)[C@H](O)CO)cc(NC(=O)[C@H](O)CO)c2)C(=O)OC1=O`, in data set [1], the ED50 turned out to be 300 mg/kg. Moreover, in data set [2], the logP is -2.44.
In the case of `CC(=O)c1c(O)c(/C(C)=N/c2cc(NC(=O)C(CO)CO)cc(NC(=O)C(CO)CO)c2)c(O)oc1=O`, the Inhibition in data set [3] is 41%; in data set [4], 12%; in data set [5], 31%. Further, the ED50 in data set [1] is 30 mg/kg. In data set [2], the logP is -2.43.
Turning to `CC(=O)c1c(O)c(/C(C)=N/c2cc(NC(=O)C(O)CO)cc(NC(=O)C(O)CO)c2)c(O)oc1=O` (stereo not given), in data set [1], the ED50 was determined as 60 mg/kg. Also, in data set [2], the logP was -2.44. For the same compound, the Inhibition was determined as 16% in data set [4] and 25% in data set [5].
For `CC(=O)c1c(O)c(/C(C)=N/c2cc(NC(=O)CO)cc(NC(=O)CO)c2)c(O)oc1=O`, in data set [1], the ED50 is 30 mg/kg. The log partition coefficient (logP) in data set [2] is -0.32. The compound further yielded an Inhibition in data set [5] of 15%.
Take `CC(=O)C1=C(O)C(=C(C)Nc2cc(NC(=O)[C@@H](O)CO)cc(NC(=O)[C@@H](O)CO)c2)C(=O)OC1=O`: the Inhibition in data set [3] is on record as 63%; in data set [6] it was 79%; in data set [5], 40%. Besides, in data set [1], the ED50 is 30 mg/kg. Further, the logP in data set [2] is -2.44.
Compound `O=C([O-])c1cc(=O)c2c(OCC(O)COc3cccc4oc(C(=O)[O-])cc(=O)c34)cccc2o1.[Na+].[Na+]` [CROMOLYN SODIUM] showed an Inhibition in data set [7] of 0%.
